The source made the active and inactive calls. The calls are words filed in the database; no cut-off is given here.
Tests used:
[1] = biological target: T1, Son of sevenless homolog 1 (Homo sapiens) (UniProt Q07889); experiment: Activation of human recombinant N-terminal His6-tagged SOS1 (564 to 1049 residues) expressed in BL21-RIL Escherichia coli assessed as SOS1-RAS complex formation by measuring exchange of GTP to BODIPY-GDP measured every 3 secs for 30 mins by nucleotide exchange assay relative to control; set-up: concentration or dose not given beside the values
T1 sequence (whole entry): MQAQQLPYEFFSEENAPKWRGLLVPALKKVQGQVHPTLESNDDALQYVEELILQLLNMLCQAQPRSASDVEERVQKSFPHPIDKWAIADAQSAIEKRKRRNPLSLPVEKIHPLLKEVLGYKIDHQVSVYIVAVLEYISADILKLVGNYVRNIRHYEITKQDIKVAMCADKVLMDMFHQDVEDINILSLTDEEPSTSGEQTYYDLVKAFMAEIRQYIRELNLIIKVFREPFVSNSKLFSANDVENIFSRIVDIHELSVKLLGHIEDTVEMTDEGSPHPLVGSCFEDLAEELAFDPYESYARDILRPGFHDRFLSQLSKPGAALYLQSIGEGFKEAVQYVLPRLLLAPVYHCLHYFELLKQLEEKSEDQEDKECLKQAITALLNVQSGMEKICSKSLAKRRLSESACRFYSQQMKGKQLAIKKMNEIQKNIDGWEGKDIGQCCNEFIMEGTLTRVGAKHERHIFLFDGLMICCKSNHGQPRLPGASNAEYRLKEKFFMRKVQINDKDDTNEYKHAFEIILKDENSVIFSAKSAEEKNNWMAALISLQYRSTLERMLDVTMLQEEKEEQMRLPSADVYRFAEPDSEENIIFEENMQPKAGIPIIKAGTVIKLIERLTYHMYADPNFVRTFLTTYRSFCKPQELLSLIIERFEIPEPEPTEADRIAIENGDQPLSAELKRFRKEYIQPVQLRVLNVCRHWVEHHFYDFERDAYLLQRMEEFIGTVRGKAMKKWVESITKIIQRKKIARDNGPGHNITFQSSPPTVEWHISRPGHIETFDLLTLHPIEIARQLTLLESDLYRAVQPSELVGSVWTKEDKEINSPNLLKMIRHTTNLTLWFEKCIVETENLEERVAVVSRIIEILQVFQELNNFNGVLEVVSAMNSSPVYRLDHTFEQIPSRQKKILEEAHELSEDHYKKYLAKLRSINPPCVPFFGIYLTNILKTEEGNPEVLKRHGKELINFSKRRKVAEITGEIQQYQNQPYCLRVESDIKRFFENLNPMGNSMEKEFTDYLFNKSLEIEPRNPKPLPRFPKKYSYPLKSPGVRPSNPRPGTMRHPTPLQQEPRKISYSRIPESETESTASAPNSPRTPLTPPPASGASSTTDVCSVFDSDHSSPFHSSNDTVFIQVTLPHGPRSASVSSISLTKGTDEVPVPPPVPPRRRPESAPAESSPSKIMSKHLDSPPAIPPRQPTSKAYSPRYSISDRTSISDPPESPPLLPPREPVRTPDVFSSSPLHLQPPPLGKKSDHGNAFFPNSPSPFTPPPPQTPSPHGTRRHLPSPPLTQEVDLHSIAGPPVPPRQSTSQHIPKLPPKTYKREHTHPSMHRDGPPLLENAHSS

[2] = biological target: T2, Son of sevenless homolog 1 (Homo sapiens, UniProt Q07889); experiment: Activation of human recombinant N-terminal His6-tagged SOS1 (564 to 1049 residues) expressed in BL21-RIL Escherichia coli assessed as SOS1-RAS complex formation by measuring exchange of GTP to BODIPY-GDP measured every 3 secs for 30 mins by nucleotide exchange assay
T2 sequence (Q07889 whole entry): T1 sequence (whole entry)

[3] = biological target: T2, Son of sevenless homolog 1; experiment: Binding affinity to human recombinant N-terminal His6-tagged SOS1 (564 to 1049 residues) expressed in BL21-RIL Escherichia coli by fluorescent probe S2 based fluorescence polarization anisotrophy saturation binding assay
[4] = biological target: T2, Son of sevenless homolog 1; experiment: Binding affinity to human recombinant N-terminal His6-tagged SOS1 (564 to 1049 residues) expressed in BL21-RIL Escherichia coli by fluorescent probe S1 based fluorescence polarization anisotrophy saturation binding assay
Procedure, shortened: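 SOS1cat (aa 564–1049) was titrated in a 12-point, 2-fold series from 10 μM top against 50 nM fluorescein-labeled probe. Buffer was 20 mM Tris-HCl pH 7.5, 50 mM NaCl, 1 mM magnesium chloride, with 20 min at room temperature in the dark. Anisotropy was read and Kd reported as mean ± SD of at least three independent experiments.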

[5] = biological target: T2, Son of sevenless homolog 1; experiment: Activation of SOS1 in human HeLa cells expressing wild type KRAS assessed as induction of ERK1/2 T202/Y204 phosphorylation incubated for 30 mins by In-cell Western assay; type: cell-based
[6] = biological target: Son of sevenless homolog 1 (Homo sapiens, UniProt Q07889); experiment: Activation of SOS1 in human NCI-H727 cells expressing KRAS G12V mutant assessed as induction of ERK1/2 T202/Y204 phosphorylation incubated for 30 mins by In-cell Western assay; type: cell-based
[7] = biological target: T1, Son of sevenless homolog 1 (Homo sapiens); experiment: Biphasic activity at of SOS1 in human HeLa cells expressing wild type KRAS assessed as induction of ERK1/2 T202/Y204 phosphorylation at 1.5 to 100 uM (lower range) incubated for 30 mins by In-cell Western assay; type: cell-based
[8] = biological target: T1, Son of sevenless homolog 1 (Homo sapiens); experiment: Activation of SOS1 in human NCI-H727 cells expressing KRAS G12V mutant assessed as induction of ERK1/2 T202/Y204 phosphorylation at 1.5 to 100 uM (higher range) incubated for 30 mins by In-cell Western assay; type: cell-based
[9] = biological target: T1, Son of sevenless homolog 1 (Homo sapiens); experiment: Biphasic activity at of SOS1 in human HeLa cells expressing wild type KRAS assessed as reduction in ERK1/2 T202/Y204 phosphorylation at 1.5 to 100 uM (higher range) incubated for 30 mins by In-cell Western assay; type: cell-based
[10] = biological target: T1, Son of sevenless homolog 1 (Homo sapiens); experiment: Activation of SOS1 in human NCI-H727 cells expressing KRAS G12V mutant assessed as induction of ERK1/2 T202/Y204 phosphorylation at 1.5 to 100 uM (lower range) incubated for 30 mins by In-cell Western assay; type: cell-based

SMILES	Activity [1]	EC50 [2]	Kd [3]	also measured
Fc1ccc(Cn2c(N3CCNCC3)nc3ccc(C4CC4)cc32)cc1Cl	65%	24.3 µM		
Cc1cc2nc(N3CCNCC3)n(Cc3ccccc3)c2cc1C	122%	8.6 µM		
Fc1ccc(CN2C3=NCCCN3c3ccccc32)cc1	40%	63 µM		
Cc1ccc(Cn2c(N3CCNCC3)nc3cc(C)c(C)cc32)cc1	93%	36.6 µM		
Cc1cc(Cn2c(N3CCNCC3)nc3c(-c4cncnc4)cc(Cl)cc32)cc(C)c1F			350 nM	
Cc1cc(Cn2c(N3CCNCC3)nc3c(-c4ccccc4)cc(Cl)cc32)cc(C)c1F				Kd [4]: 270 nM
Cc1cc(Cn2c(N3CCNCC3)nc3c(N4CCC[C@@H]4CO)cc(Cl)cc32)cc(C)c1F			380 nM	
Cc1cc2nc(N3CCNCC3)n(Cc3cc(C)c(F)c(C)c3)c2cc1C	270%	3.7 µM		
Cc1cc2c(cc1C)N(Cc1ccccc1)C1=NCCCN12	64%	23.2 µM		
Cc1cc(Cn2c(N3CCNCC3)nc3c(-c4ccccc4C(C)C)cc(Cl)cc32)cc(C)c1F				Kd [4]: 390 nM
Cc1cc(Cn2c(N3CCNCC3)nc3c(C4=CCNCC4)cc(Cl)cc32)cc(C)c1F				Kd [4]: 250 nM
Cc1cc(Cn2c(N3CCNCC3)nc3c(-c4cncnc4C(C)C)cc(Cl)cc32)cc(C)c1F			100 nM	EC50 [5]: 8.8 µM; EC50 [6]: 13.9 µM; Activity [7]: Active; Activity [8]: Active; Activity [9]: Active; Activity [10]: Active
Cc1cc2nc(N3CCNCC3)n(Cc3ccc(F)c(F)c3)c2cc1C	183%	5.9 µM		
Cc1cc(Cn2c(N3CCNCC3)nc3c(-c4ccccc4C(F)(F)F)cc(Cl)cc32)cc(C)c1F				Kd [4]: 150 nM
Cc1cc2nc(N3CCNCC3)n(Cc3ccc(Cl)cc3)c2cc1C	164%	12.4 µM		
Cc1cc(Cn2c(N3CCNCC3)nc3c(N4CCC[C@@H]4CN)cc(Cl)cc32)cc(C)c1F			240 nM	
Cc1cc(Cn2c(N3CCNCC3)nc3c(-c4ccccc4C4CCC4)cc(Cl)cc32)cc(C)c1F				Kd [4]: 440 nM
Cc1cc(Cn2c(N3CCNCC3)nc3c(-c4ccncc4)cc(Cl)cc32)cc(C)c1F			240 nM	
Cc1cc(Cn2c(N3CCNCC3)nc3c(N4CCCCC4)cc(Cl)cc32)cc(C)c1F			200 nM	
Cc1cc2nc(NC3CCNCC3)n(Cc3ccc(F)c(Cl)c3)c2cc1C	129%	37.1 µM		
Fc1ccc(Cn2c(N3CCNCC3)nc3ccccc32)cc1Cl	109%	5.4 µM		EC50 [5]: 21 µM; EC50 [6]: 51.4 µM; Activity [7]: Active; Activity [8]: inactive; Activity [9]: inactive; Activity [10]: Active
Cc1cc2nc(N3CCNCC3)n(Cc3ccc(C(F)(F)F)cc3)c2cc1C	148%	19.6 µM		
Cc1cc2nc(N3CCNCC3)n(Cc3ccc(F)c(Cl)c3)c2cc1C	211%	2.2 µM		EC50 [5]: 21.3 µM; EC50 [6]: 29.1 µM; Activity [7]: Active; Activity [8]: Active; Activity [9]: Active; Activity [10]: Active
Cc1cc(Cn2c(N3CCNCC3)nc3c(N4CCOCC4)cc(Cl)cc32)cc(C)c1F			130 nM	
Cc1cc(Cn2c(N3CCNCC3)nc3c(N4CCC[C@H]4CN)cc(Cl)cc32)cc(C)c1F			140 nM	EC50 [5]: 3.2 µM; EC50 [6]: 7.3 µM; Activity [7]: Active; Activity [8]: Active; Activity [9]: Active; Activity [10]: Active
Cc1cc2nc(N3CCN(C)CC3)n(Cc3ccc(F)c(Cl)c3)c2cc1C	143%	26 µM		

From ChEMBL document CHEMBL4196202, “Discovery and Structure-Based Optimization of Benzimidazole-Derived Activators of SOS1-Mediated Nucleotide Exchange on RAS” (J Med Chem, 2018)
